Tests used:
SNB-75 = assay: Growth inhibition of human SNB75 cells assessed as cell growth at 10^-5 M after 48 hrs by sulforhodamine B assay relative to control; type: functional; conditions: SNB-75, 48 h, read-out: Activity
How it was run: (§1)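 NCI primary screen across about 60 human tumour cell lines. Single dose of 10^-5 M, cultures incubated 48 h, end point by sulforhodamine B protein staining read spectrophotometrically. Results are given as percent growth of treated cells relative to untreated control cells.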

UACC-62 = assay: Growth inhibition of human UACC62 cells assessed as cell growth at 10^-5 M after 48 hrs by sulforhodamine B assay relative to control; type: functional; conditions: UACC-62, 48 h, read-out: Activity; how it was run: as §1
NCI-H460 = assay: Growth inhibition of human NCI-H460 cells assessed as cell growth at 10^-5 M after 48 hrs by sulforhodamine B assay relative to control; type: functional; conditions: NCI-H460, 48 h, read-out: Activity
How it was run: (§2)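 NCI primary screen, one-dose format across about 60 human tumour cell lines. Single addition at 10^-5 M with 48 h incubation; SRB protein-binding dye end point read spectrophotometrically. Reported as percent growth of treated cells versus untreated controls.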

[1] = Growth inhibition of human OVCAR5 cells assessed as cell growth at 10^-5 M after 48 hrs by sulforhodamine B assay relative to control; type: functional; conditions: OVCAR-5, 48 h, read-out: Activity; how it was run: as §2
T47D = assay: Growth inhibition of human T47D cells assessed as cell growth at 10^-5 M after 48 hrs by sulforhodamine B assay relative to control; type: functional; conditions: read-out: Activity; how it was run: as §1
NCI-H522 = assay: Growth inhibition of human NCI-H522 cells assessed as cell growth at 10^-5 M after 48 hrs by sulforhodamine B assay relative to control; type: functional; conditions: NCI-H522, 48 h, read-out: Activity; how it was run: as §2
KM12 = assay: Growth inhibition of human KM12 cells assessed as cell growth at 10^-5 M after 48 hrs by sulforhodamine B assay relative to control; type: functional; conditions: KM12, 48 h, read-out: Activity; how it was run: as §2
[2] = Growth inhibition of human HCC2998 cells assessed as cell growth at 10^-5 M after 48 hrs by sulforhodamine B assay relative to control; type: functional; conditions: HCC 2998, 48 h, read-out: Activity
How it was run: (§3)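 NCI ~60 human tumour cell line screen. Single concentration of 10^-5 M added to cultures for 48 h. End point by sulforhodamine B protein staining read spectrophotometrically. Percent growth relative to untreated control cells.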

[3] = Induction of nitric oxide release in phosphate buffer at 10^-4 M at pH 7.4 after 2 hrs by Griess colorimetric method in presence of N-acetylcysteine; type: physicochemical; conditions: pH 7.4, 2 h, 100 µM
How it was run: (§4)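 Final drug concentration 10^-4 M, added from DMF into 1:1 50 mM phosphate buffer (pH 7.4)/MeOH containing 5 × 10^-4 M N-acetylcysteine, at 37 °C. Nitrite read with Griess reagent after 10 min at room temperature, absorbance at 546 nm. Calibration with sodium nitrite standards (10–80 nmol/ml). Reported as mol NO per mol, n = 4 reaction mixtures.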

BT-549 = assay: Growth inhibition of human BT549 cells assessed as cell growth at 10^-5 M after 48 hrs by sulforhodamine B assay relative to control; type: functional; conditions: BT-549, 48 h, read-out: Activity; how it was run: as §3
786-0 = assay: Growth inhibition of human 786-0 cells assessed as cell growth at 10^-5 M after 48 hrs by sulforhodamine B assay relative to control; type: functional; conditions: 786-0, 48 h, read-out: Activity; how it was run: as §3
U-251 = assay: Growth inhibition of human U251 cells assessed as cell growth at 10^-5 M after 48 hrs by sulforhodamine B assay relative to control; type: functional; conditions: U-251, 48 h, read-out: Activity; how it was run: as §1
[4] = Growth inhibition of human Hs 578T cells assessed as cell growth at 10^-5 M after 48 hrs by sulforhodamine B assay relative to control; type: functional; conditions: read-out: Activity; how it was run: as §3
[5] = Growth inhibition of human UACC257 cells assessed as cell growth at 10^-5 M after 48 hrs by sulforhodamine B assay relative to control; type: functional; conditions: UACC-257, 48 h, read-out: Activity; how it was run: as §1
COLO 205 = assay: Growth inhibition of human COLO205 cells assessed as cell growth at 10^-5 M after 48 hrs by sulforhodamine B assay relative to control; type: functional; conditions: COLO 205, 48 h, read-out: Activity; how it was run: as §3
Rattus norvegicus [6] = assay: Antiinflammatory activity in albino rat assessed as inhibition of carrageenan-induced paw edema at 0.28 mmol/kg, po administered 30 mins prior to carrageenan-challenge measured after 4 hrs relative to control; type: functional
How it was run: (§5)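 Male albino rats in groups of four were fasted 24 h with water allowed. Dosing was oral at 0.28 mmol/kg, suspended in 0.5% w/v CMC; controls got CMC alone. After 30 min, 0.1 ml of 1% carrageenan in saline went subplantar into the right hind paw and saline into the left. Paw thickness was read by caliper before and at 1–5 h. % inhibition = [(VR−VL)control−(VR−VL)treated]/(VR−VL)control ×100. Mean ± SEM, n = 4, one-way ANOVA vs control.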

HOP-62 = assay: Growth inhibition of human HOP62 cells assessed as cell growth at 10^-5 M after 48 hrs by sulforhodamine B assay relative to control; type: functional; conditions: HOP-62, 48 h, read-out: Activity; how it was run: as §3
LOX IMVI = assay: Growth inhibition of human LOXIMVI cells assessed as cell growth at 10^-5 M after 48 hrs by sulforhodamine B assay relative to control; type: functional; conditions: read-out: Activity; how it was run: as §2
SK-MEL-2 = assay: Growth inhibition of human SK-MEL-2 cells assessed as cell growth at 10^-5 M after 48 hrs by sulforhodamine B assay relative to control; type: functional; conditions: SK-MEL-2, 48 h, read-out: Activity; how it was run: as §1
MDA-MB-468 = assay: Growth inhibition of human MDA-MB-468 cells assessed as cell growth at 10^-5 M after 48 hrs by sulforhodamine B assay relative to control; type: functional; conditions: MDA-MB-468, 48 h, read-out: Activity; how it was run: as §2
MOLT-4 = assay: Growth inhibition of human MOLT4 cells assessed as cell growth at 10^-5 M after 48 hrs by sulforhodamine B assay relative to control; type: functional; conditions: MOLT-4, 48 h, read-out: Activity; how it was run: as §2
[7] = Induction of nitric oxide release in phosphate buffer at 10^-4 M at pH 7.4 after 3 hrs by Griess colorimetric method in presence of N-acetylcysteine; type: physicochemical; conditions: pH 7.4, 3 h, 100 µM; how it was run: as §4
Rattus norvegicus [8] = assay: Antiinflammatory activity in albino rat assessed as inhibition of carrageenan-induced paw edema at 0.28 mmol/kg, po administered 30 mins prior to carrageenan-challenge measured after 3 hrs relative to control; type: functional; how it was run: as §5
[9] = Induction of nitric oxide release in phosphate buffer at 10^-4 M at pH 7.4 after 5 hrs by Griess colorimetric method in presence of N-acetylcysteine; type: physicochemical; conditions: pH 7.4, 5 h, 100 µM; how it was run: as §4
A549 = assay: Growth inhibition of human A549/ATCC cells assessed as cell growth at 10^-5 M after 48 hrs by sulforhodamine B assay relative to control; type: functional; conditions: A549, 48 h, read-out: Activity; how it was run: as §3
PC-3 = assay: Growth inhibition of human PC3 cells assessed as cell growth at 10^-5 M after 48 hrs by sulforhodamine B assay relative to control; type: functional; conditions: PC-3, 48 h, read-out: Activity; how it was run: as §2

Structure (SMILES) | growth at 10 µM (SNB-75) | growth at 10 µM (UACC-62) | growth at 10 µM (NCI-H460) | growth at 10 µM [1] | growth at 10 µM (T47D) | growth at 10 µM (NCI-H522) | growth at 10 µM (KM12) | growth at 10 µM [2] | Activity [3] | growth at 10 µM (BT-549) | growth at 10 µM (786-0) | growth at 10 µM (U-251) | growth at 10 µM [4] | growth at 10 µM [5] | growth at 10 µM (COLO 205) | inhibition in vivo at 280 µmol/kg (Rattus norvegicus [6]) | growth at 10 µM (HOP-62) | growth at 10 µM (LOX IMVI) | growth at 10 µM (SK-MEL-2) | growth at 10 µM (MDA-MB-468) | further results
C/C(=N\O)c1ccc(NC(=O)CSc2nnc(-c3ccccc3)n2-c2ccccc2)cc1 | 59.2% | 76.7% | -34.7% | 84.7% | 92% | 53.3% | 83.1% | 28.6% | 0.15 mol/mol | 75.3% | 92.7% | 63.6% | 79.6% | 81.8% | 91.1% | 67% | 64.7% | 82.9% | 97.7% | 90.4% | growth at 10 µM (MOLT-4): 95.2%; Activity [7]: 0.2 mol/mol; inhibition in vivo at 280 µmol/kg (Rattus norvegicus [8]): 63%; Activity [9]: 0.14 mol/mol; growth at 10 µM (A549): 81.9%; growth at 10 µM (PC-3): 104%
COc1ccc(-c2nnc(SCC(=O)Nc3ccc(/C(C)=N/O)cc3)n2-c2ccccc2)cc1OC | -16.5% | 82.8% | 102% | 97% | 68% | 35.3% | 106% | 94% | 0.2 mol/mol | 65.2% | 64.5% | 34.4% | 42.8% | 91.8% | 99.1% | 79% | -26.4% | 80.1% | 57.6% | 78.5% | growth at 10 µM (MOLT-4): 91.7%; Activity [7]: 0.23 mol/mol; inhibition in vivo at 280 µmol/kg (Rattus norvegicus [8]): 77%; Activity [9]: 0.35 mol/mol; growth at 10 µM (A549): 70.7%; growth at 10 µM (PC-3): 110%

Reference: ChEMBL document CHEMBL3102806, “1,2,4-Triazole/oxime hybrids as new strategy for nitric oxide donors: Synthesis, anti-inflammatory, ulceroginicity and antiproliferative activities” (Eur J Med Chem, 2014)
